Values after ≈ are worked out from the molar mass of the structure shown. Active and inactive are the calls of the source. No cut-off for these calls is given here.

Data set [1] is described as follows: Cytotoxicity against human HuH7 cells assessed as growth inhibition. The data set is classed as cell-based, Huh-7. The procedure, abridged: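 Compound toxicity is measured as inhibition of Huh-7 cell growth, run in parallel with the HCVcc infection assay. CC50 comes from 10-point dose-response curves, done in duplicate with quadruplicate measurements.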
The nature of data set [2]: Selectivity index, ratio of CC50 for human HuH7 cells to EC50 for 1 MOI of HCV genotype 2 infected in human HuH7 cells. More on the design: species or system Huh-7. The procedure, abridged:
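The SI is CC50 divided by EC50. Both values come from 10-point dose-response curves (duplicates, quadruplicate measurements) in Huh-7 cells. CC50 is from cell growth inhibition.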

In data set [3] the test system is Hepatitis C virus. In words: Antiviral activity against 1 MOI of HCV genotype 2 infected in human HuH7 cells assessed as inhibition of viral RNA replication after 72 hrs by confocal microscopy. The data set is classed as functional, organism-based, Hepacivirus hominis. The note with it: genotype 2, Huh-7, 72 h. The procedure, abridged: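 Reporter virus is cell-culture-adapted full-length JFH-1 with GFP inserted in NS5A domain III; GFP fluorescence tracks viral RNA replication. Serially diluted compound added to naïve Huh-7 cells, then infected with HCVcc at MOI 1. Live cells imaged by automated confocal microscopy at 72 h post-infection. EC50 from 10-point dose-response curves, run in duplicate with quadruplicate measurements.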

Data set [4] can be described thus: Half life in human liver microsomes. The data set is classed as ADME, Microsome.
A short description of data set [5]: Half life in rat liver microsomes. Type of data set: ADME, Microsome.
Data set [6] is described as follows: Solubility of the compound at pH 7.4. Type of data set: physicochemical. As to conditions: buffer.
For data set [7], the system named is Hepatitis C virus. Put plainly: Antiviral activity against HCV genotype 1 expressing envelope protein at 1 uM. The data set is classed as functional, organism-based. As to conditions: Hepacivirus hominis.
In data set [8] the test system is Hepatitis C virus. Put plainly: Antiviral activity against HCV genotype 2 by replicon assay. Type of data set: functional, organism-based, Hepacivirus hominis.

Regarding `Cc1cc(NC2CCN(C(C)C)CC2)n2nccc2n1`, the CC50 in data set [1] came to 12 µM. In addition, in data set [2], the “Ratio CC50/EC50” value was found to be 1. In addition, the EC50 in data set [3] turned out to be 12 µM.

As for `Cc1ccc(-c2c(C)nn3c(NCc4cccnc4)c4c(nc23)CCCC4)cc1`, the CC50 in data set [1] worked out at 8.7 µM. Moreover, the “Ratio CC50/EC50” value in data set [2] was 3.1. The EC50 in data set [3] is 2.8 µM.

Consider `Cc1ccc(-c2c(C)nn3c(NCCCN(C)C)cc(C)nc23)cc1`, for which the half-life was over 1 h in data set [4] and 0.373 h in data set [5]. In addition, the solubility in data set [6] amounted to 76 µM (≈ 25.6 µg/mL). In data set [7], the result was inactive. Moreover, in data set [1], the CC50 is 22 µM. Also, the “Ratio CC50/EC50” value in data set [2] is 41. The EC50 in data set [3] amounted to 0.54 µM.

For `Cc1ccc(-c2c(C)nn3c(NC4CCN(C(C)C)CC4)cc(C)nc23)cc1`, the half-life in data set [4] and in data set [5] was over 1 h throughout. Further, the concentration in solution in data set [6] (solubility) was 73 µM (≈ 27.6 µg/mL). Further, the outcome in data set [7] was inactive. In addition, the EC50 result in data set [8] was “Not Active”; in data set [3], 0.28 µM. Further, the half-maximal cytotoxic concentration (CC50) in data set [1] came to 8.8 µM. Also, the “Ratio CC50/EC50” value in data set [2] was found to be 31.

Turning to `COCCCNc1cc(C)nc2c(-c3ccc(C)cc3)c(C)nn12`, in data set [1], the CC50 turned out to be 19 µM. In data set [2], the “Ratio CC50/EC50” value is reported as 8.3. Moreover, the EC50 in data set [3] was 2.3 µM.

As for `Cc1ccc(-c2c(C)nn3c(NCCc4ccccc4)cc(C)nc23)cc1`, the CC50 in data set [1] turned out to be 5.2 µM. In data set [2], the “Ratio CC50/EC50” value came to 1. In addition, the EC50 in data set [3] came out at 5.3 µM.

Take `Cc1ccc(-c2c(C)nn3c(NC4CCN(C)CC4)cc(C)nc23)cc1`: in data set [1], the CC50 worked out at 18 µM. The “Ratio CC50/EC50” value in data set [2] was 18. Moreover, the EC50 in data set [3] amounted to 1 µM.

Regarding `Cc1ccc(-c2c(C)nn3c(NCCN(C)C)cc(C(F)(F)F)nc23)cc1`, in data set [1], the CC50 came out at 15 µM. The “Ratio CC50/EC50” value in data set [2] was 2.1. Also, in data set [3], the EC50 is 7.2 µM.

Values taken from ChEMBL document CHEMBL2203124, “Discovery and characterization of a novel 7-aminopyrazolo[1,5-a]pyrimidine analog as a potent hepatitis C virus inhibitor” (Bioorg Med Chem Lett, 2012).
